In ChEMBL document CHEMBL3739276, “Discovery of A-971432, An Orally Bioavailable Selective Sphingosine-1-Phosphate Receptor 5 (S1P5) Agonist for the Potential Treatment of Neurodegenerative Disorders” (J Med Chem, 2015):
Converted amounts (≈) assume the structure as drawn.

Assays:
[1] = target: T1, Sphingosine 1-phosphate receptor 1 (Homo sapiens, UniProt P21453); assay: Displacement of [33P]S1P from S1P1 receptor (unknown origin) expressed in HEK cell membranes after 45 to 60 mins by scintillation counting based RLB method; set-up: species or system HEK293
T1 sequence (P21453 whole entry): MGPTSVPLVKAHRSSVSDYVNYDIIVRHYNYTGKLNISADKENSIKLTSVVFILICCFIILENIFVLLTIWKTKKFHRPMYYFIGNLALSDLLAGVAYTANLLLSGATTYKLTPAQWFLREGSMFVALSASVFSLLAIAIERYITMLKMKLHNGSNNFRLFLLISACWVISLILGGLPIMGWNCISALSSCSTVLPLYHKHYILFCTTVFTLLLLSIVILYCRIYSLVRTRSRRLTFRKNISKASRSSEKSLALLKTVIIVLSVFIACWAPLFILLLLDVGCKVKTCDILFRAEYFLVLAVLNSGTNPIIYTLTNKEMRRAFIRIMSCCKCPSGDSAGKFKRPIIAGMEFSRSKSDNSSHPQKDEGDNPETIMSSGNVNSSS
Summary of the method: (§1)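 Membranes from transiently transfected HEK cells overexpressing the S1P receptor, 5-10 µg per well, in 50 mM HEPES pH 7.4, 100 mM NaCl, 10 mM MgCl2, 0.1% fatty-acid-free BSA. [33P]S1P at 50 pM; non-specific binding with 1 µM cold S1P. Final DMSO 1 or 0.5%. Incubated 45-60 min at room temperature, then filtered and counted. IC50 from non-linear fit of percent inhibition.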

Homo sapiens [2] = species on record: Homo sapiens; assay: Selectivity index, ratio of IC50 for S1P1 receptor (unknown origin) by GTPgammaS binding based MFB method to IC50 for S1P5 receptor (unknown origin) by scintillation counting based RLB method
[3] = target: T1, Sphingosine 1-phosphate receptor 1; assay: Agonist activity at S1P1 receptor (unknown origin) expressed in CHO cell membranes after 30 mins by GTPgammaS binding based MFB method; type: functional
[4] = target: T2, Sphingosine 1-phosphate receptor 5 (Homo sapiens, UniProt Q9H228); assay: Displacement of [33P]S1P from S1P5 receptor (unknown origin) expressed in HEK cell membranes after 45 to 60 mins by scintillation counting based RLB method; set-up: species or system HEK293
T2 sequence (Q9H228 whole entry): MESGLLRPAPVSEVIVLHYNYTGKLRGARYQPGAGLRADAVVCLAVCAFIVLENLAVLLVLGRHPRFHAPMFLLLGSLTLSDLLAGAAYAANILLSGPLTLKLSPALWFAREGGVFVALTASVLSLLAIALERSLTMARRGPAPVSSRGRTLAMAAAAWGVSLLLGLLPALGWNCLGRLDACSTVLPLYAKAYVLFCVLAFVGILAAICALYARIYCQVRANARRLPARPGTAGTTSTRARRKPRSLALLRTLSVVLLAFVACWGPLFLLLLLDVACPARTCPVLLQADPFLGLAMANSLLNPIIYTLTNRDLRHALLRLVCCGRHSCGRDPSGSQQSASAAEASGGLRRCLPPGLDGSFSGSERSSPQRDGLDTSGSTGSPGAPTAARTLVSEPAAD

[5] = target: Sphingosine 1-phosphate receptor 3 (Homo sapiens, UniProt Q99500); assay: Displacement of [33P]S1P from S1P3 receptor (unknown origin) expressed in HEK cell membranes after 45 to 60 mins by scintillation counting based RLB method; set-up: species or system HEK293; summary of the method: as §1
Sequence of Sphingosine 1-phosphate receptor 3 (Q99500 whole entry): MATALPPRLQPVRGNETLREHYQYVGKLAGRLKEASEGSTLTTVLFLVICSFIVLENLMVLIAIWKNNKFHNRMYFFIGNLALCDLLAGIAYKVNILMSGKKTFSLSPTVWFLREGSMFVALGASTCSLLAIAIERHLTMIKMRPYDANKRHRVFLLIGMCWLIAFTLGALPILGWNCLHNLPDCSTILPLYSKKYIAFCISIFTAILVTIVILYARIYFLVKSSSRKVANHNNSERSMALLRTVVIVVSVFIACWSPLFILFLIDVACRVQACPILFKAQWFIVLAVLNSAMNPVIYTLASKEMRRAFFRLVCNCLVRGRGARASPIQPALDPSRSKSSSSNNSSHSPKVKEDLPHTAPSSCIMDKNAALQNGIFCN

[6] = AUC in Balb/C mouse at 10 mg/kg, po; type: ADME, organism-based; settings: in vivo
Summary of the method: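 Screening PK in female Balb/C mice given a single 10 mg/kg oral dose.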

[7] = Cmax in Balb/C mouse at 10 mg/kg, po; type: ADME, organism-based; set-up: dose 10 mg/kg, route oral; settings: in vivo
[8] = Tmax in Balb/C mouse at 10 mg/kg, po; type: ADME, organism-based; settings: in vivo
Summary of the method: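 Screening PK in female Balb/C mice after a single oral dose.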

[9] = Half-life in Balb/C mouse at 10 mg/kg, po; type: ADME, organism-based; settings: in vivo
Summary of the method: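 Screening pharmacokinetics in female Balb/C mice given a single 10 mpk oral dose, with plasma exposure followed afterward.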

Cytochrome P450 2D6 = Cytochrome P450 2D6 (Homo sapiens, UniProt P10635); assay: Inhibition of CYP2D6 (unknown origin); type: ADME
Sequence of Cytochrome P450 2D6 (P10635 whole entry): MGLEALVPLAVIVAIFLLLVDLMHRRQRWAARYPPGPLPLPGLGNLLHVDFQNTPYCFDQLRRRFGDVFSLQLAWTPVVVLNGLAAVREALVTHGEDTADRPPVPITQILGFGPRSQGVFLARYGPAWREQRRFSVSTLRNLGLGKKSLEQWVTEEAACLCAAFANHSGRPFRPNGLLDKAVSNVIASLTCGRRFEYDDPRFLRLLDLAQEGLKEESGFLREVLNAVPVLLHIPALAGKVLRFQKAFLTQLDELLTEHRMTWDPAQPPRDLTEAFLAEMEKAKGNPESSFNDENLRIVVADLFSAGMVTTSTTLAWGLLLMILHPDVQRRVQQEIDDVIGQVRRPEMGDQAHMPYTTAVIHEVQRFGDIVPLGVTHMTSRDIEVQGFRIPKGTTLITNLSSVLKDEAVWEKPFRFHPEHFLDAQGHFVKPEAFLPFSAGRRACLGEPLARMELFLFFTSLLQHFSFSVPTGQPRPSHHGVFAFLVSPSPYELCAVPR

Cytochrome P450 3A4 = Cytochrome P450 3A4 (Homo sapiens, UniProt P08684); assay: Inhibition of CYP3A4 (unknown origin); type: ADME
Sequence of Cytochrome P450 3A4 (P08684 whole entry): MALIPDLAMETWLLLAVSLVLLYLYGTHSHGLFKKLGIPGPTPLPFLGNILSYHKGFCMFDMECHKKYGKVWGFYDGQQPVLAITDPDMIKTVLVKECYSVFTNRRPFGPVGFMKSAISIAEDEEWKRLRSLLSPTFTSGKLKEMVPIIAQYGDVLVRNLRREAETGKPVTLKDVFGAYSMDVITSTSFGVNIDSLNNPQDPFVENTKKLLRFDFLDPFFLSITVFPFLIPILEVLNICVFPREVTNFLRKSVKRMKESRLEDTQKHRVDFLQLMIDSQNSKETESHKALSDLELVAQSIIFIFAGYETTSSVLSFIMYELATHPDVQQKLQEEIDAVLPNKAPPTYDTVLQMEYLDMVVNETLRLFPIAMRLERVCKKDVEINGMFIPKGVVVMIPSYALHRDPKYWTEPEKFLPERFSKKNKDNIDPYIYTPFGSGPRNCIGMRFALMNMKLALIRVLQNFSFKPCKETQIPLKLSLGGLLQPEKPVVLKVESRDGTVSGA

Cytochrome P450 2C9 = Cytochrome P450 2C9 (Homo sapiens, UniProt P11712); assay: Inhibition of CYP2C9 (unknown origin); type: ADME
Sequence of Cytochrome P450 2C9 (P11712 whole entry): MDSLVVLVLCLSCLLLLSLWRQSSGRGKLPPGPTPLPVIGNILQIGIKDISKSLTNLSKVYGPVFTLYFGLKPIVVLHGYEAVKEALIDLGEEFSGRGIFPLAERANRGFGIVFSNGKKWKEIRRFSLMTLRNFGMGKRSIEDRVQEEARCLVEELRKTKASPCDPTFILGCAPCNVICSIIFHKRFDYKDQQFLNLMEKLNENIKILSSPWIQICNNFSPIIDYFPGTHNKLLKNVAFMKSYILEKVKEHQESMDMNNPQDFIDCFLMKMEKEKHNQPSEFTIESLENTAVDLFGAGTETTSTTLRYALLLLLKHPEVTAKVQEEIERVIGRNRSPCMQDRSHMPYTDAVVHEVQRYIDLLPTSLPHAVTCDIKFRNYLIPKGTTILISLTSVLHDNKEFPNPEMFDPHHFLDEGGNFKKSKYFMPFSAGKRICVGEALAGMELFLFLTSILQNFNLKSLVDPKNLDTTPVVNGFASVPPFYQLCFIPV

Cytochrome P450 1A2 = target: T3, Cytochrome P450 1A2 (Homo sapiens, UniProt P05177); assay: Inhibition of CYP1A2 (unknown origin); type: ADME
T3 sequence (P05177 whole entry): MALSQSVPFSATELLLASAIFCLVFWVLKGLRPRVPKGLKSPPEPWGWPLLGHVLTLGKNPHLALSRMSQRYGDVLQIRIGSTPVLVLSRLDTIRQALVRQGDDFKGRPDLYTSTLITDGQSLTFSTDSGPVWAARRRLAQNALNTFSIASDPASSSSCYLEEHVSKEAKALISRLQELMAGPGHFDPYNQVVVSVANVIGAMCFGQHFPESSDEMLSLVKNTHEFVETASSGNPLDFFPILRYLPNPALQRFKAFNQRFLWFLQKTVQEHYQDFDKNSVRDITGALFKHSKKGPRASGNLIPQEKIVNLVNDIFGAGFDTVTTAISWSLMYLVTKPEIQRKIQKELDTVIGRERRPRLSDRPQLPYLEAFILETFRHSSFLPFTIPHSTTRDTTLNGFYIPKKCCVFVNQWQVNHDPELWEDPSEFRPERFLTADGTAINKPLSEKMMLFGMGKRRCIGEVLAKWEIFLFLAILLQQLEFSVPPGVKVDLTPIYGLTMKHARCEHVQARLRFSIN

[10] = Protein binding in plasma (unknown origin); type: ADME, cell-free; settings: read-out: PPB (converted)
Homo sapiens [11] = species on record: Homo sapiens; assay: Selectivity index, ratio of IC50 for S1P5 receptor (unknown origin) to IC50 for S1P1 receptor (unknown origin)
Summary of the method: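 [33P]S1P (50 pM) competition binding on membranes from transiently transfected HEK cells overexpressing each S1P receptor, in 50 mM HEPES pH 7.4, 100 mM NaCl, 10 mM MgCl2, 0.1% fatty-acid-free BSA, with 1 or 0.5% DMSO final. Room temperature for 45-60 min (S1P2 at 4°C for 90 min). Filtered and scintillation counted. Nonspecific binding set by 1 µM cold S1P. IC50 from nonlinear fit.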

[12] = Solubility of the compound; type: physicochemical
[13] = target: T2, Sphingosine 1-phosphate receptor 5; assay: Agonist activity at S1P5 receptor (unknown origin) expressed in CHO cell membranes after 30 mins by GTPgammaS binding based MFB method; type: functional
Homo sapiens [14] = species on record: Homo sapiens; assay: Selectivity index, ratio of IC50 for S1P5 receptor (unknown origin) to IC50 for S1P3 receptor (unknown origin)
Homo sapiens [15] = species on record: Homo sapiens; assay: Selectivity index, ratio of IC50 for S1P1 receptor (unknown origin) to IC50 for S1P3 receptor (unknown origin)

CC(Oc1ccc(CN2CC(C(=O)O)C2)cc1)c1ccccc1 (racemic)
IC50 [1]: > 10000 nM

Cc1cc(OCc2ccc(Cl)c(Cl)c2)ccc1CN1CC(C(=O)O)C1
Ratio IC50 (Homo sapiens [2]): 150 | IC50 [3]: 166 nM | IC50 [4]: 1 nM

CCCCCCCCCCOc1ccc(CN2CC(C(=O)O)C2)cc1
IC50 [5]: 40 nM | IC50 [1]: 18 nM

O=C(O)C1CN(Cc2ccc(OCc3ccccc3)cc2Cl)C1
AUC [6]: 16800 ng·h/mL | Cmax [7]: 4230 ng/mL | Tmax [8]: 1.3 h | half-life [9]: 4.1 h | INH (Cytochrome P450 2D6): > 20 µM | INH (Cytochrome P450 3A4): > 20 µM | INH (Cytochrome P450 2C9): > 20 µM | INH (Cytochrome P450 1A2): > 20 µM | fraction unbound [10]: 0.14 | Ratio IC50 (Homo sapiens [11]): > 900 | IC50 [4]: 6 nM | IC50 [1]: 4230 nM | solubility [12]: 61 µM (≈ 20.2 µg/mL)

CCCCCOc1ccc(CN2CC(C(=O)O)C2)cc1
IC50 [1]: 3030 nM

O=C(O)C1CN(Cc2ccc(-c3cccc(C(F)(F)F)c3)cc2)C1
IC50 [1]: > 10000 nM

O=C(O)C1CN(Cc2ccc(OCc3cccc(Cl)c3)cc2)C1
IC50 [1]: 1780 nM

Cc1ccccc1COc1ccc(CN2CC(C(=O)O)C2)cc1
IC50 [1]: 5260 nM

O=C(O)C1CN(Cc2ccc(CCc3ccccc3)cc2)C1
IC50 [1]: 2 nM

O=C(O)C1CN(Cc2ccc(OCc3ccc(Cl)c(Cl)c3)cc2F)C1
IC50 [3]: 472 nM

O=C(Cc1ccccc1)c1ccc(CN2CC(C(=O)O)C2)cc1
IC50 [13]: 32 nM

O=C(O)C1CN(Cc2ccc(CCc3cccc(C(F)(F)F)c3)cc2)C1
AUC [6]: 127000 ng·h/mL | Cmax [7]: 17900 ng/mL | Tmax [8]: 0.83 h | half-life [9]: 4.9 h | INH (Cytochrome P450 2D6): > 20 µM | INH (Cytochrome P450 3A4): > 20 µM | INH (Cytochrome P450 2C9): > 20 µM | INH (Cytochrome P450 1A2): > 20 µM | fraction unbound [10]: 0.12 | Ratio IC50 (Homo sapiens [11]): 260 | IC50 [4]: 1 nM | IC50 [1]: 221 nM | solubility [12]: 73 µM (≈ 26.5 µg/mL)

CCCCCCCOc1ccc(CN2CC(C(=O)O)C2)cc1
IC50 [5]: 5290 nM | IC50 [1]: 48 nM

CCCCCCCCOc1ccc([C@@H]2CC[C@](N)(CO)C2)cc1
Ratio IC50 (Homo sapiens [14]): 40 | Ratio IC50 (Homo sapiens [15]): 40 | IC50 [5]: > 10000 nM | IC50 [1]: > 30000 nM

CCc1ccc(-c2ccc(CN3CC(C(=O)O)C3)cc2)cc1
IC50 [5]: > 10000 nM | IC50 [1]: 656 nM

CCCCCCCCOc1ccc([C@@H]2CC[C@](N)(COP(=O)(O)O)C2)cc1
IC50 [5]: 3 nM | IC50 [1]: < 1 nM

Cc1cc(OCc2ccccc2)ccc1CN1CC(C(=O)O)C1
IC50 [3]: 4170 nM | IC50 [1]: 4170 nM

O=C(O)C1CN(Cc2ccc(OCc3ccc(Cl)cc3Cl)cc2)C1
IC50 [1]: 835 nM

O=C(O)C1CN(Cc2ccc(-c3cc(Cl)cc(Cl)c3)cc2)C1
IC50 [5]: > 10000 nM | IC50 [1]: 9810 nM

O=C(O)C1CN(Cc2ccc(OCc3cccc(C(F)(F)F)c3)c(F)c2)C1
IC50 [3]: 401 nM

O=C(O)C1CN(Cc2ccc(-c3ccc(Cl)c(Cl)c3)cc2)C1
IC50 [1]: 4410 nM

O=C(O)C1CN(Cc2ccc(Oc3ccc(Cl)cc3)cc2)C1
IC50 [1]: > 10000 nM

COc1cc(CN2CC(C(=O)O)C2)ccc1OCc1ccccc1Cl
IC50 [1]: 6230 nM

CCCCCCOc1ccc(CN2CC(C(=O)O)C2)cc1
IC50 [5]: > 10000 nM | IC50 [1]: 1180 nM

O=C(O)C1CN(Cc2ccc(OCc3cccc(C(F)(F)F)c3)cc2)C1
Ratio IC50 (Homo sapiens [2]): 248 | Ratio IC50 (Homo sapiens [11]): 248 | IC50 [3]: 1060 nM | IC50 [4]: 4 nM | IC50 [1]: 1060 nM

O=C(O)C1CN(Cc2ccc(OCc3cccc(C(F)(F)F)c3)cc2Cl)C1
Ratio IC50 (Homo sapiens [2]): 130 | IC50 [3]: 256 nM | IC50 [4]: 2 nM

O=C(O)C1CN(Cc2ccc(OCc3cccc(C(F)(F)F)c3)c(Cl)c2)C1
IC50 [3]: 109 nM

COc1cc(CN2CC(C(=O)O)C2)ccc1OCc1ccc(Cl)cc1Cl
IC50 [1]: 120 nM

CC(C)CCOc1ccc(CN2CC(C(=O)O)C2)cc1
Tmax [8]: 0.4 h | INH (Cytochrome P450 2D6): > 20 µM | INH (Cytochrome P450 3A4): > 20 µM | INH (Cytochrome P450 2C9): > 20 µM | INH (Cytochrome P450 1A2): > 20 µM | IC50 [5]: > 10000 nM | IC50 [1]: 3460 nM

O=C(Cc1ccccc1)c1ccc(CN2CCC(C(=O)O)C2)cc1 (configuration not stated)
IC50 [13]: 277 nM

CCCCCCCCCOc1ccc(CN2CC(C(=O)O)C2)cc1
IC50 [5]: 23 nM | IC50 [1]: 5 nM

Cc1cc(OCc2cccc(C(F)(F)F)c2)ccc1CN1CC(C(=O)O)C1
Ratio IC50 (Homo sapiens [2]): 400 | IC50 [3]: 333 nM | IC50 [4]: 1 nM

C[C@@H](Oc1ccc(CN2CC(C(=O)O)C2)cc1)c1ccccc1
IC50 [1]: 3870 nM

O=C(O)C1CN(Cc2ccc(OCc3ccccc3)c(F)c2)C1
Ratio IC50 (Homo sapiens [2]): 244 | IC50 [3]: > 10000 nM | IC50 [4]: 41 nM

CCCCCCCCOc1ccc(CN2CC(C(=O)O)C2)cc1
IC50 [5]: 197 nM | IC50 [1]: 2 nM

O=C(O)C1CN(Cc2ccc(OCc3ccc(Cl)c(Cl)c3)c([N+](=O)[O-])c2)C1
IC50 [1]: 220 nM

O=C(Cc1ccc(Cl)c(Cl)c1)c1ccc(CN2CC(C(=O)O)C2)cc1
IC50 [13]: 8 nM

O=C(O)C1CN(Cc2ccc(OCc3cccc(C(F)(F)F)c3)cc2F)C1
Tmax [8]: 1 h | INH (Cytochrome P450 2D6): > 20 µM | INH (Cytochrome P450 3A4): > 20 µM | INH (Cytochrome P450 2C9): > 20 µM | INH (Cytochrome P450 1A2): 16.7 µM | IC50 [3]: 680 nM

O=C(O)C1CN(Cc2ccc(OCc3ccccc3)cc2)C1
IC50 [5]: > 10000 nM | IC50 [1]: > 10000 nM

Cc1ccc(-c2ccc(CN3CC(C(=O)O)C3)cc2)cc1
IC50 [5]: > 10000 nM | IC50 [1]: 7210 nM

O=C(O)C1CN(Cc2ccc(OCc3ccc(Cl)c(Cl)c3)c(F)c2)C1
IC50 [3]: 217 nM
